Source: the M2OR odorant receptor database
Numbering of substitutions follows the chain as printed.

Legend:
Details in all cases: stereoisomer not certain
[1] = biological target: T1, OR8D2 (Homo sapiens) (UniProt Q9GZM6)
T1 sequence (whole entry): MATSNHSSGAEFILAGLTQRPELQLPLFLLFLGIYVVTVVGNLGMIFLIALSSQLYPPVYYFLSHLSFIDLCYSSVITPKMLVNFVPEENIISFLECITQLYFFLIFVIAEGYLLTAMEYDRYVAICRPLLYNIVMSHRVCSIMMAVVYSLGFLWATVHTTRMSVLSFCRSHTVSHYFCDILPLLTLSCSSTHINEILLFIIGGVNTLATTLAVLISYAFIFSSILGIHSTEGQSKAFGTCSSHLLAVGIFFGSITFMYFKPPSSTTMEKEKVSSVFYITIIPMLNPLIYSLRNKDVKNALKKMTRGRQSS
Summary of the method: (§1)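 Transient luciferase assays in mammalian cell lines were common, though methods varied by source. The values come from published papers and their supplementary material, with extra details from the original authors when needed. Responsive refers to a measured signal the original authors judged statistically different from baseline, and non-responsive (inactive) to the remainder.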

[2] = biological target: T2, OR8D4 (Homo sapiens) (UniProt Q8NGM9)
T2 sequence (whole entry): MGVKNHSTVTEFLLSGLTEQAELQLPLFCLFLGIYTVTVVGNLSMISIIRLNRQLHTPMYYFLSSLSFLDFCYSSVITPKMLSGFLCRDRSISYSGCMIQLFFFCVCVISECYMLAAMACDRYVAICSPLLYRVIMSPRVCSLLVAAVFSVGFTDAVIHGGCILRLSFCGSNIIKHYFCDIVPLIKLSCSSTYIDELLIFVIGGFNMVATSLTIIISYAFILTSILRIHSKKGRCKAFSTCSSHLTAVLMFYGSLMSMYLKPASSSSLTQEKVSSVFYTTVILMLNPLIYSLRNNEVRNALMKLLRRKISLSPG
Summary of the method: as §1

[3] = biological target: T3, OR8G1 (Homo sapiens) (UniProt Q15617)
T3 sequence (whole entry): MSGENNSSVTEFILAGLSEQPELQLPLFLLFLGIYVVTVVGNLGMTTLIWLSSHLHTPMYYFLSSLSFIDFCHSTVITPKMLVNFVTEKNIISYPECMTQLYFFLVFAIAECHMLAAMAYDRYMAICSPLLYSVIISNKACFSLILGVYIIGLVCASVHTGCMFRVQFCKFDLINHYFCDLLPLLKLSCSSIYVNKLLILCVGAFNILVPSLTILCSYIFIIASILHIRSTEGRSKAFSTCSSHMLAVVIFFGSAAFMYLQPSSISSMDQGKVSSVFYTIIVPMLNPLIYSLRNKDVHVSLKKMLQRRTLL
Summary of the method: as §1

[4] = biological target: T4, OR8G5 (Homo sapiens) (UniProt Q8NG78)
T4 sequence (whole entry): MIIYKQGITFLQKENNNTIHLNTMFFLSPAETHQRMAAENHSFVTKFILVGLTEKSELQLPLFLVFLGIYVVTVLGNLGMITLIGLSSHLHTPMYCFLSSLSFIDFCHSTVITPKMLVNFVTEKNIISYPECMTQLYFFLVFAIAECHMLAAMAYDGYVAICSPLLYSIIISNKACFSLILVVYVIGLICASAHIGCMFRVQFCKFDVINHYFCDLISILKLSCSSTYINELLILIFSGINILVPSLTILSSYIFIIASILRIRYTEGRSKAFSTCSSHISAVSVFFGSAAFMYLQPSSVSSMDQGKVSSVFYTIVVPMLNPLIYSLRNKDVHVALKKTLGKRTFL
Summary of the method: as §1

[5] = biological target: T5, OR8H1 (Homo sapiens) (UniProt Q8NGG4)
T5 sequence (whole entry): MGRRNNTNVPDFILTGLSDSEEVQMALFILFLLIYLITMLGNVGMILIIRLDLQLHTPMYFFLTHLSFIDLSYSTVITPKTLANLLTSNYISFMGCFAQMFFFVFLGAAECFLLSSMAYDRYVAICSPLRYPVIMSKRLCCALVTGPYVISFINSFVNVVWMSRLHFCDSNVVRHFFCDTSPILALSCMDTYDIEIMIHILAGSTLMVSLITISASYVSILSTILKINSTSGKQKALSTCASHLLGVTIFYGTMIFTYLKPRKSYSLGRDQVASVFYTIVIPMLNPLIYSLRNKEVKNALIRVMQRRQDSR
Summary of the method: as §1

[6] = biological target: T6, OR8H2 (Homo sapiens) (UniProt Q8N162)
T6 sequence (whole entry): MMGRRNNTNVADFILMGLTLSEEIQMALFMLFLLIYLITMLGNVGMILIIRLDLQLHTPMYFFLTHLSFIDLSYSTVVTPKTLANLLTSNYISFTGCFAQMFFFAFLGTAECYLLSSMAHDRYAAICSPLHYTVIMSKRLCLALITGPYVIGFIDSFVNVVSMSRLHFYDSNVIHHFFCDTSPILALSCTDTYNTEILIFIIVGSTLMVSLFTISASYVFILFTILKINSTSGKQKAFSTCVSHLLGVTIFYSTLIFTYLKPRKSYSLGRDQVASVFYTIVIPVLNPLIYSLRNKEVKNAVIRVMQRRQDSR
Summary of the method: as §1

[7] = biological target: T7, OR8H3 (Homo sapiens) (UniProt Q8N146)
T7 sequence (whole entry): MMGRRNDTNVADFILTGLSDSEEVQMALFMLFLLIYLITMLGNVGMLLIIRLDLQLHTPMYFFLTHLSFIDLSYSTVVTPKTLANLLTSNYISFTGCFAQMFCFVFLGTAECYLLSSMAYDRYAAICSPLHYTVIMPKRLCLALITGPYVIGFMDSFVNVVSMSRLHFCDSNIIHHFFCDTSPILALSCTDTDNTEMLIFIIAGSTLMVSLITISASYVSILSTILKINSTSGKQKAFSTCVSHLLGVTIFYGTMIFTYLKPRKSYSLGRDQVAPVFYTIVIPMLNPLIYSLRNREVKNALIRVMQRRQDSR
Summary of the method: as §1

[8] = system: T8, OR8D4 C120Y R133K
T8 sequence (whole entry): T2 sequence (whole entry) with C120Y, R133K
Summary of the method: as §1

[9] = system: T9, OR8H2 H120Y Y169C V284M
T9 sequence (whole entry): T6 sequence (whole entry) with H120Y, Y169C, V284M
Summary of the method: as §1

[10] = system: T10, OR8H3
T10 sequence (whole entry): T7 sequence (whole entry) with P137S
Summary of the method: as §1

Measured: odorant receptor agonist call;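 further: active if original authors judged signal statistically different from baseline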

CC1CCCCCCCCCCCCC(=O)C1 (centres undefined)
inactive: [1] | [2] | [3] | [4] | [5] | [6] | [7]

CCC(S)C(C)CO (centres undefined)
inactive: [1] | [2] | [3] | [4] | [5] | [6] | [7]

CC1=C(O)C(=O)C(C)O1 (centres undefined)
inactive: [1] | [2] | [8] | [3] | [4] | [5] | [6] | [9] | [7] | [10]

CCC1OC(C)=C(O)C1=O (centres undefined)
inactive: [1] | [2] | [8] | [3] | [4] | [5] | [6] | [9] | [7] | [10]

CC(CO)CS (centres undefined)
inactive: [1] | [2] | [3] | [4] | [5] | [6] | [7]

CCCC(S)CCOC(C)=O (centres undefined)
inactive: [1] | [2] | [8] | [3] | [4] | [5] | [6] | [9] | [7] | [10]

CC1=C(O)C(=O)OC1C (centres undefined)
inactive: [1] | [2] | [8] | [3] | [4] | [5] | [6] | [9] | [7] | [10]

Cc1cnc(C)c(C)n1
inactive: [1] | [2] | [8] | [3] | [4] | [5] | [6] | [9] | [7] | [10]

CC(=O)c1c(C)c([N+](=O)[O-])c(C(C)(C)C)c([N+](=O)[O-])c1C
inactive: [1] | [2] | [3] | [4] | [5] | [6] | [7]

CCCCC(S)C(C)CO (centres undefined)
inactive: [1] | [2] | [3] | [4] | [5] | [6] | [7]

CCCCCC(=O)C(C)C(C)=O (centres undefined)
inactive: [1] | [2] | [3] | [4] | [5] | [6] | [7]

CCCCCC(S)C(C)CO (centres undefined)
inactive: [1] | [2] | [3] | [4] | [5] | [6] | [7]

CCCCCCC=CCCC=O
inactive: [1] | [2] | [8] | [3] | [4] | [5] | [6] | [9] | [7] | [10]

CCC1OC(=O)C(O)=C1C (centres undefined)
inactive: [1] | [2] | [8] | [3] | [4] | [5] | [6] | [9] | [7] | [10]

CC1=NC(C)C(C)S1 (centres undefined)
inactive: [1] | [2] | [8] | [3] | [4] | [5] | [6] | [9] | [7] | [10]
